The values that follow come from ChEMBL document CHEMBL5674890, “Selective inhibition of CBP/p300 HAT by A-485 results in suppression of lipogenesis and hepatic gluconeogenesis” (Cell Death Dis, 2020).

Assay [1] deals with Hepatocyte. Description: Inhibition of lipogenesis in mouse primary hepatocytes assessed as decrease in FASN mRNA expression at 3 uM in presence of 100 nM insulin and 5 to 25 mM glucose measured after 18 hrs by RT-qPCR assay. The format is functional, cell-based. In short, it runs like this: (§1)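 Primary hepatocytes isolated from C57BL/6 mice by two-step perfusion. Cells incubated 18 h with 3 μM inhibitor, with 0 or 100 nM insulin and 5 or 25 mM glucose. Transcripts quantified by SYBR Green RT-qPCR after Trizol RNA extraction; proteins by western blot of lysates. Mean ± SEM.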
On the technique in general: Quantitative PCR measures a nucleic acid by following its amplification.

Assay [2] relates to Hepatocyte. Description: Inhibition of lipogenesis in mouse primary hepatocytes assessed as decrease in ACC mRNA expression at 3 uM in presence of 100 nM insulin and 5 to 25 mM glucose measured after 18 hrs by RT-qPCR assay. Format: functional, cell-based. The method in brief:
as §1

For the next assay, the system named is Adipocyte. Description: Inhibition of lipogenesis in mouse adipocytes isolated stromal vascular cells assessed as decrease in DGAT2 mRNA expression measured after 24 hrs by RT-qPCR assay. The format is functional, cell-based. The method in brief: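 Stromal vascular cells from inguinal WAT of C57BL/6 mice, grown in DMEM/F12 + 10% FBS at 37 °C, 10% CO2. At confluence, induced 48 h with 5 μg/ml insulin, 1 μM dexamethasone, 0.5 mM isobutylmethylxanthine, then 6 days in 5 μg/ml insulin; fully differentiated day 8. Mature adipocytes exposed to inhibitor 24 h. Total RNA by Trizol, SYBR Green RT-qPCR; protein by western blot.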

In assay [3] the test system is Mus musculus. Description: Anti-obesity activity in C57BL/6 mouse supplemented with normal chow diet assessed as effect on random blood glucose at 20 mg/kg/day, ip administered for 1 week. The format is functional, organism-based. The following applies: time 1.0 weeks. The method in brief: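 8-week-old male C57BL/6 mice on normal chow, ip 20 mg·kg−1·day−1 for 7 days. Blood glucose measured randomly fed or after 6 h or 16 h fasting, as the line states. Mean ± SEM, n = 5–9.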

Assay [4] deals with Mus musculus. Briefly: Anti-obesity activity in C57BL/6 mouse supplemented with high fat diet assessed as decrease in fasting blood glucose at 20 mg/kg/day, ip administered for 1 week. Format: functional, organism-based. Conditions: time 1.0 weeks. The method in brief:
(§2)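 Male C57BL/6 mice fed high-fat diet for 14 weeks from 5 weeks of age, then ip 20 mg·kg−1·day−1 for 7 days. Body weight, EchoMRI lean/fat mass, and random or 16 h-fasted blood glucose recorded, as the line states.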

The test system of assay [5] is Mus musculus. Description: Inhibition of lipogenesis in C57BL/6 mouse supplemented with normal chow diet assessed as decrease in PPARgamma mRNA expression at 20 mg/kg/day, ip administered for 1 week measured measured by RT-qPCR assay. The format is functional, organism-based. Conditions: time 1.0 weeks. In short, it runs like this:
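Eight-week-old male C57BL/6 mice on normal chow were given 20 mg·kg−1·day−1 ip daily for 7 days or vehicle. Epididymal WAT was collected. Lipogenic, adipogenic and fatty-acid-oxidation transcripts were quantified by Trizol extraction and SYBR Green RT-qPCR. FAS, ACC, PPARγ and C/EBPα protein were assessed by western blot. n = 5–9; mean ± SEM.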

For assay [6], the target named is T1, CREB-binding protein/Histone acetyltransferase p300 (Homo sapiens) (UniProt Q09472+Q92793). Description: Inhibition of CBP/p300 in human HepG2 cells assessed as increase in FOXO1 and COP1 interaction at 3 uM. Format: cell-based. In short, it runs like this:
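HepG2 cells treated with 3 μM compound. FOXO1–COP1 interaction assessed by immunoprecipitation: lysate with antibody 2 h, then protein A/G beads overnight at 4 °C, followed by western blot.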

In assay [7] the target is T1, CREB-binding protein/Histone acetyltransferase p300 (Homo sapiens). Description: Inhibition of CBP/p300 in mouse primary hepatocytes stimulated with 100 uM 8-Br-cAMP assessed as decrease in FOXO1 abundance in cytoplasm at 3 uM. Format: cell-based. The following applies: Primary hepatocyte. In short, it runs like this: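 Primary mouse hepatocytes treated with 3 μM compound and 100 μM 8-Br-cAMP. Nuclear and cytoplasmic fractions separated with a commercial kit; FOXO1 detected by western blot.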

Assay [8] concerns Hepatocyte. Description: Inhibition of glucogenesis in mouse primary hepatocytes stimulated with 100 uM 8-Br-cAMP assessed as decrease in G6Pc mRNA expression at 3 uM in combination with 2 mM metformin measured by RT-qPCR assay. Format: functional, cell-based. The method in brief: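 Primary mouse hepatocytes given 3 μM compound with 2 mM metformin in the presence of 100 μM 8-Br-cAMP. Gluconeogenic gene mRNA measured by SYBR Green RT-qPCR. Mean ± SEM, three independent experiments.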

The subject of assay [9] is Mus musculus. Description: Inhibition of lipogenesis in C57BL/6 mouse supplemented with high-fat diet assessed as decrease in adipocyte size of WAT at 20 mg/kg/day, ip administered for 1 week. Format: functional, organism-based. Conditions: time 1.0 weeks. The method in brief:
(§3)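 Male C57BL/6 mice were fed high-fat diet for 14 weeks from 5 weeks of age, then injected ip with 20 mg·kg−1·day−1 for 7 days or given vehicle. Epididymal and inguinal WAT were weighed, examined by H&E, and analysed. Transcripts were measured by Trizol/SYBR Green RT-qPCR; proteins by western blot. n = 5–9; mean ± SEM.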

Assay [10] concerns Mus musculus. Briefly: Inhibition of lipogenesis in C57BL/6 mouse supplemented with high-fat diet assessed as decrease in gross size of WAT at 20 mg/kg/day, ip administered for 1 week. Format: functional, organism-based. Conditions: time 1.0 weeks. The method in brief:
as §3

For assay [11], the system named is Hepatocyte. Briefly: Inhibition of lipogenesis in mouse primary hepatocytes assessed as increase in FGF21 mRNA expression at 3 uM in presence of 100 nM insulin and 5 to 25 mM glucose measured after 18 hrs by RT-qPCR assay. The format is functional, cell-based. In short, it runs like this: as §1
The subject of assay [12] is Hepatocyte. Briefly: Inhibition of lipogenesis in mouse primary hepatocytes assessed as decrease in FAS protein expression at 3 uM in presence of 100 nM insulin and 5 to 25 mM glucose measured after 18 hrs by western blot analysis. The format is functional, cell-based. (In general: A western blot detects proteins with antibodies after separation by electrophoresis.)

Assay [13] deals with Hepatocyte. Description: Inhibition of glucogenesis in mouse primary hepatocytes stimulated with 100 uM 8-Br-cAMP assessed as effect on HNF4alpha mRNA expression at 3 uM measured after 8 hrs by RT-qPCR assay. Format: functional, cell-based. In short, it runs like this: (§4)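 Primary mouse hepatocytes treated with 3 μM compound and 100 μM 8-Br-cAMP for 8 h. Trizol RNA, SYBR Green RT-qPCR of the named transcript. Mean ± SEM, three independent experiments.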

The test system of assay [14] is Hepatocyte. Briefly: Inhibition of glucogenesis in mouse primary hepatocytes stimulated with 100 uM 8-Br-cAMP assessed as effect on FOXO1 mRNA expression at 3 uM measured after 8 hrs by RT-qPCR assay. The format is functional, cell-based. The method in brief: as §4
Assay [15] has as its system Mus musculus. Briefly: Inhibition of lipogenesis in C57BL/6 mouse supplemented with high-fat diet assessed as decrease in weight of inguinal white adipose tissue (iWAT) at 20 mg/kg/day, ip administered for 1 week. Format: functional, organism-based. The following applies: time 1.0 weeks. In short, it runs like this: as §3
For the next assay, the system named is HepG2. Description: Inhibition of glucogenesis in human HepG2 cells stimulated with 8-Br-cAMP at 3 uM assessed as effect on increased CRE luciferase activity. The format is functional, cell-based. In short, it runs like this:
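HepG2 cells treated with 3 μM compound; CRE reporter activity measured. Mean ± SEM, three independent experiments.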

The subject of assay [16] is Mus musculus. Briefly: Anti-obesity activity in C57BL/6 mouse supplemented with high fat diet assessed as decrease in body weight at 20 mg/kg/day, ip administered for 1 week. The format is functional, organism-based. Conditions: time 1.0 weeks. The method in brief:
as §2

Assay [17] has as its system Mus musculus. Briefly: Anti-obesity activity in C57BL/6 mouse supplemented with high fat diet assessed as effect on random blood glucose at 20 mg/kg/day, ip administered for 1 week. Format: functional, organism-based. The following applies: time 1.0 weeks. In short, it runs like this: as §2
In assay [18] the test system is Mus musculus. Briefly: Anti-obesity activity in C57BL/6 mouse supplemented with high fat diet assessed as decrease in total fat mass at 20 mg/kg/day, ip administered for 1 week. The format is functional, organism-based. Conditions: time 1.0 weeks. The method in brief: as §2

Molecules are shown by their SMILES. The source made the active and inactive calls. The rule behind the calls is not given here.

T1 sequence (Q09472 whole entry, looked up): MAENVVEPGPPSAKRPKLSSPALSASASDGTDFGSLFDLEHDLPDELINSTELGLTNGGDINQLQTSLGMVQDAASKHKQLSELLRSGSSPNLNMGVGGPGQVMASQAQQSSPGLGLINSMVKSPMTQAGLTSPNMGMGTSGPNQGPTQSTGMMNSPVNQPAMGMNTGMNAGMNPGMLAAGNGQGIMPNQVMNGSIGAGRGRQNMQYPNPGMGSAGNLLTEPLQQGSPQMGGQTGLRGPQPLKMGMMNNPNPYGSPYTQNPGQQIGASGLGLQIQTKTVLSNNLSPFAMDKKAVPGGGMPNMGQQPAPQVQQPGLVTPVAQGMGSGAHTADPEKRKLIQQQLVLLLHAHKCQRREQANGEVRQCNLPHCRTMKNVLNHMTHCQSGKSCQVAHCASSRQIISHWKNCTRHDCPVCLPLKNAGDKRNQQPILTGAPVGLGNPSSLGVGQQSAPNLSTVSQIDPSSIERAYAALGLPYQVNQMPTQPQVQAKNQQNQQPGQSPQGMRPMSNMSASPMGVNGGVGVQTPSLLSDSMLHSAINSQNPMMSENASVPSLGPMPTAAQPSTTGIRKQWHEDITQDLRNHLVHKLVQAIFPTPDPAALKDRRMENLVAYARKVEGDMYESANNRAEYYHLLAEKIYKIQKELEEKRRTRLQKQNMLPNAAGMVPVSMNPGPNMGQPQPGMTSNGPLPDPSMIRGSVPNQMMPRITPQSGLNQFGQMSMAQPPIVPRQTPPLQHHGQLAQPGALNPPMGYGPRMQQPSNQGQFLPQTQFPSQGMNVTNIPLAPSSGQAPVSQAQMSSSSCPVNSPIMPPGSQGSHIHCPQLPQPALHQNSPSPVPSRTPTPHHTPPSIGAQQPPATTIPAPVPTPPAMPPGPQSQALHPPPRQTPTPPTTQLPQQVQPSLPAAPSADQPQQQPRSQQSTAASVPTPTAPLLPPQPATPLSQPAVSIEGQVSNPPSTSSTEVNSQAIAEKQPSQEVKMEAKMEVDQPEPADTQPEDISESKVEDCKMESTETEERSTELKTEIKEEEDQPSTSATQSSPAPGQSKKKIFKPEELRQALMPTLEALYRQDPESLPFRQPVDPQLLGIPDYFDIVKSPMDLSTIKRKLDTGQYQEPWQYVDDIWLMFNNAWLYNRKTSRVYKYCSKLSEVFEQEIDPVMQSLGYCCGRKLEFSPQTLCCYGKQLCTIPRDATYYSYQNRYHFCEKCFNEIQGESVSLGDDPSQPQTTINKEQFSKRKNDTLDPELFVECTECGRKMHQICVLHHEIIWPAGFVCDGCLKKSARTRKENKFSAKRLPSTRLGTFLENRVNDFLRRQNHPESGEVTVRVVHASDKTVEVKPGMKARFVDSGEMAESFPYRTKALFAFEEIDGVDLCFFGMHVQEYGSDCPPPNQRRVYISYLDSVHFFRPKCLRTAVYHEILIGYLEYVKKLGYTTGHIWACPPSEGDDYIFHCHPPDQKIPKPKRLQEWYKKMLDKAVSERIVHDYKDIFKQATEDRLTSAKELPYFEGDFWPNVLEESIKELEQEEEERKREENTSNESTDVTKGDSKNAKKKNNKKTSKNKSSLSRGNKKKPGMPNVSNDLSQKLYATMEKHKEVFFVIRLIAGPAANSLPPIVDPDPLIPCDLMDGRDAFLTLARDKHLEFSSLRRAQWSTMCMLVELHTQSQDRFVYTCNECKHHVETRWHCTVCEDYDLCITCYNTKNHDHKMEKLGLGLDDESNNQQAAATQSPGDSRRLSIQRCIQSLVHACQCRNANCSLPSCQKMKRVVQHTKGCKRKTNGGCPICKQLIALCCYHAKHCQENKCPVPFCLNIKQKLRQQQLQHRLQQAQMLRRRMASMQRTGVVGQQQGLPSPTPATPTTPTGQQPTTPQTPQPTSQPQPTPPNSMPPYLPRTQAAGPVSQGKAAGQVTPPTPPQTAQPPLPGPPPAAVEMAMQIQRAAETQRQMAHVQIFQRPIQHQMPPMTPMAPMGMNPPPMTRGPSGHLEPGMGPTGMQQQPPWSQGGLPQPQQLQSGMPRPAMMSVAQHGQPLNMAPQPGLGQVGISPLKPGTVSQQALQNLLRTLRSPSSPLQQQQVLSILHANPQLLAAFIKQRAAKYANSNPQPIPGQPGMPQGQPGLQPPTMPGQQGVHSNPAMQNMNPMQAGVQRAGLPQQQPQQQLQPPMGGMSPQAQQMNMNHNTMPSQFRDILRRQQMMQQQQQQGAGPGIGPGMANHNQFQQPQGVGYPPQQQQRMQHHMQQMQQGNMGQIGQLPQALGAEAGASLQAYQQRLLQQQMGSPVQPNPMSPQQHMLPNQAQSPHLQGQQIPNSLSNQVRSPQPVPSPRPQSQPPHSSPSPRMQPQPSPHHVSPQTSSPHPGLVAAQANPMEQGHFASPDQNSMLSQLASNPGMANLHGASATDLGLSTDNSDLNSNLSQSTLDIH
T1 sequence (Q92793 whole entry, looked up): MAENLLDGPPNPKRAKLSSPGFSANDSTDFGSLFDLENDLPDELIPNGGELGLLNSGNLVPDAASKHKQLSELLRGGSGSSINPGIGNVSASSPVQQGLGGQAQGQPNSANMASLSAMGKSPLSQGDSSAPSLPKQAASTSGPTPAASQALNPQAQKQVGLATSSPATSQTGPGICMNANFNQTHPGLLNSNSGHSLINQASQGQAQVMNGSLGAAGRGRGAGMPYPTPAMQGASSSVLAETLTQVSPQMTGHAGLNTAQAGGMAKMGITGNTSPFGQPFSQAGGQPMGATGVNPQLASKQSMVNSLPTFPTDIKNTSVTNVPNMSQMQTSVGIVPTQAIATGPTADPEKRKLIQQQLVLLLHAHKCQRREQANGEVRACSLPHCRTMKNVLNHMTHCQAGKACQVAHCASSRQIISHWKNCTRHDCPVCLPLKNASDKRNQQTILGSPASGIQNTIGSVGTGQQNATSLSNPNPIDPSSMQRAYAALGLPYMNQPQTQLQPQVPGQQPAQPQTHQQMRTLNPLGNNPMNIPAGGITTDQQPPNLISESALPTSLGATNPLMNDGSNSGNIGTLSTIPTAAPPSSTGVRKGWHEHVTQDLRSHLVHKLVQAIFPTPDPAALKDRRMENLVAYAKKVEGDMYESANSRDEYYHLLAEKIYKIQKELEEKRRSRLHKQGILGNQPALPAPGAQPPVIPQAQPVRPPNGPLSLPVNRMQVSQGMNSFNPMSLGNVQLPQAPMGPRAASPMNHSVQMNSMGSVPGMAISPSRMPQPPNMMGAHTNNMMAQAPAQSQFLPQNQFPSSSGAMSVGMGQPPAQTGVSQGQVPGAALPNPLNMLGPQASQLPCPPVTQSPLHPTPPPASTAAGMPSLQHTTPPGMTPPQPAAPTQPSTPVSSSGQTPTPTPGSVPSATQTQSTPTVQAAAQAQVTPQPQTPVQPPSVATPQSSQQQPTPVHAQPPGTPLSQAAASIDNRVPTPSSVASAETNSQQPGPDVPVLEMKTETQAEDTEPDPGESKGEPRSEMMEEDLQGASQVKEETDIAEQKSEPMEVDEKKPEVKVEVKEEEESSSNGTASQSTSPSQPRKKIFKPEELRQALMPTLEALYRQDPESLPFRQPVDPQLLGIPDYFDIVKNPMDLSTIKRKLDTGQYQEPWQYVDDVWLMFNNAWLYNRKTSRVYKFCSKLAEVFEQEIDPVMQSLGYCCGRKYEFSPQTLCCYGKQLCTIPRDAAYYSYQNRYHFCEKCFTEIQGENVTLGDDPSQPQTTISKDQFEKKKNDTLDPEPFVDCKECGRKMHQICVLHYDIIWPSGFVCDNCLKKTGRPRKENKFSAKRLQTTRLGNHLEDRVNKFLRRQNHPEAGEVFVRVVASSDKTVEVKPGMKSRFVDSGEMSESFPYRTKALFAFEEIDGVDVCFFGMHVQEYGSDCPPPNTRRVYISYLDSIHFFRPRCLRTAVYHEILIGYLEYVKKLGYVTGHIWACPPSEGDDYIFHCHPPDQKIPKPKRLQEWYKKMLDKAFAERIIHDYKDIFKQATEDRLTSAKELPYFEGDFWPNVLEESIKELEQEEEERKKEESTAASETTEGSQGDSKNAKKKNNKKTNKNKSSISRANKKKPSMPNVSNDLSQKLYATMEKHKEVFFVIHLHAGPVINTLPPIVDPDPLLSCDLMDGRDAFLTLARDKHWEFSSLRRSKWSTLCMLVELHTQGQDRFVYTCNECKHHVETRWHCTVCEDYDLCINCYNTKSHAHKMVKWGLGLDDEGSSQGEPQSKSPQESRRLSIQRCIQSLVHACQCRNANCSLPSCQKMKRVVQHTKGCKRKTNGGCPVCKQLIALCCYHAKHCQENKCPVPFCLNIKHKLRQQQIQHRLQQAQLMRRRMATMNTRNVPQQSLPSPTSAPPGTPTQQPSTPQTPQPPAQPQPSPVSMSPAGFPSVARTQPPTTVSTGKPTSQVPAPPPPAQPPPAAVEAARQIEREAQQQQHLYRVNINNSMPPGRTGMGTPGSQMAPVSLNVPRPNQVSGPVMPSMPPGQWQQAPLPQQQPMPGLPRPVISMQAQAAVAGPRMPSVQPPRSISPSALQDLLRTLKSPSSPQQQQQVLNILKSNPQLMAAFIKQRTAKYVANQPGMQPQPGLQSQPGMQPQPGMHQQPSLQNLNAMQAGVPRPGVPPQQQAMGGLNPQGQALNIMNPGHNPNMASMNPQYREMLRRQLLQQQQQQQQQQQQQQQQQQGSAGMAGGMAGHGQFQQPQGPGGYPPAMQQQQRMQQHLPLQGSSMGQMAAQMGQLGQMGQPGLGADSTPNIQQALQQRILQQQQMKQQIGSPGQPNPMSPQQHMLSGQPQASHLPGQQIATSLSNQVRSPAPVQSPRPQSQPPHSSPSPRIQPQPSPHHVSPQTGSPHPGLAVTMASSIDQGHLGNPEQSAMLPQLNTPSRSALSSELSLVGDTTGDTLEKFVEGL

With `CNC(=O)Nc1ccc2c(c1)CCS21OC(=O)N(CC(=O)N(Cc2ccc(F)cc2)[C@@H](C)C(F)(F)F)C1=O` (stereo not given in full), the inhibition entry (in the assay with Hepatocyte [1]; with Hepatocyte [2]; with Adipocyte; in the assay with Mus musculus [5]; in [6]; in assay [7]) was “Active” in each case. Moreover, the inhibition result in the assay with Hepatocyte [8], in the assay on Mus musculus [9], in the assay on Mus musculus [10], with Hepatocyte [11], in the assay on Hepatocyte [12] and in the assay with Mus musculus [15] was “Active” each time. Further, the result in the assay on Mus musculus [3] and with Mus musculus [17] was inactive. Also, the outcome in the assay on Mus musculus [4], with Mus musculus [16] and with Mus musculus [18] was Active. Moreover, the inhibition result in the assay with Hepatocyte [13], with Hepatocyte [14] and in the assay with HepG2 was “inactive” throughout.
